Assays:
Alpha-galactosidase = Alpha-galactosidase (Coffea arabica, UniProt Q5DUH8); experiment: Inhibition of green coffee alpha galactosidase
[1] = Inhibition of yeast alpha glucosidase; design: species or system Saccharomyces cerevisiae
[2] = molecular target: T1, Beta-galactosidase (Aspergillus niger) (UniProt P29853); experiment: Inhibition of Aspergillus beta galactosidase at 1 mM
T1 sequence (whole entry): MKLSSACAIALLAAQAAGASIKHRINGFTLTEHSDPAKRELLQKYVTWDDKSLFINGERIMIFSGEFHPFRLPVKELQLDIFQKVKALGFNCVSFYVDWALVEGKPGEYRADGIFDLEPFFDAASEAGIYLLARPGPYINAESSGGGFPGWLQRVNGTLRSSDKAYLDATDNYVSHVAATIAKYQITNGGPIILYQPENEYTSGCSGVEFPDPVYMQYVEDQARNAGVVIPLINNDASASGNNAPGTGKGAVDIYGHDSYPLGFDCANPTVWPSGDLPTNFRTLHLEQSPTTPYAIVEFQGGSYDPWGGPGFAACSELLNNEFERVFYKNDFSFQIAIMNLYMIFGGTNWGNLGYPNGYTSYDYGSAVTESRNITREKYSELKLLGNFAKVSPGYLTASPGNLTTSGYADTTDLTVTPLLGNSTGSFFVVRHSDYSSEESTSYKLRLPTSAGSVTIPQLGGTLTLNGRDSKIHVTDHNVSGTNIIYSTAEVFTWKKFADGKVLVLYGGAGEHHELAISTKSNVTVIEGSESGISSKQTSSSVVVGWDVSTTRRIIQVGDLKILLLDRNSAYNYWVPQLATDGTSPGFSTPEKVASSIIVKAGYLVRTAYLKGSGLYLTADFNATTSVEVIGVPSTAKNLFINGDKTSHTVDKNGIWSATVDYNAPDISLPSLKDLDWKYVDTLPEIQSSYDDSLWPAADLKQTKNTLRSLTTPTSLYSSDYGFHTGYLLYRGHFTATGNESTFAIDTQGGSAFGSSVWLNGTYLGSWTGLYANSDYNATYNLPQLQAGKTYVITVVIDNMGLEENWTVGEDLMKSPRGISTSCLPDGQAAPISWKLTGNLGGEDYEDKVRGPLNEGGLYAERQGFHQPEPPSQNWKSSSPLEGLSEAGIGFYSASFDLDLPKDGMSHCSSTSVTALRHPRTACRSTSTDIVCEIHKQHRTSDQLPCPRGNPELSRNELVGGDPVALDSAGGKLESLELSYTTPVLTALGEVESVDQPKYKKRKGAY
Outline: (§1)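 Commercial enzymes: yeast α-glucosidase, almond β-glucosidase, green coffee bean α-galactosidase, Aspergillus β-galactosidase. Each was run at its optimum pH and temperature with the matching p-nitrophenyl glycoside at a substrate concentration equal to the calculated Km. Inhibitor was at 1 mM final. Low-pH reactions were stopped with 400 mM Na2CO3. Released p-nitrophenol was read at 405 nm, giving % inhibition.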

Saccharomyces cerevisiae = experiment: Inhibition of yeast alpha glucosidase at 1 mM; outline: as §1
[3] = molecular target: Alpha-galactosidase (Coffea arabica) (UniProt Q5DUH8); experiment: Inhibition of green coffee alpha galactosidase at 1 mM; outline: as §1
Beta-galactosidase = molecular target: T2, Beta-galactosidase (Bos taurus, UniProt Q58D55); experiment: Inhibition of bovine liver beta galactosidase
T2 sequence (Q58D55 whole entry): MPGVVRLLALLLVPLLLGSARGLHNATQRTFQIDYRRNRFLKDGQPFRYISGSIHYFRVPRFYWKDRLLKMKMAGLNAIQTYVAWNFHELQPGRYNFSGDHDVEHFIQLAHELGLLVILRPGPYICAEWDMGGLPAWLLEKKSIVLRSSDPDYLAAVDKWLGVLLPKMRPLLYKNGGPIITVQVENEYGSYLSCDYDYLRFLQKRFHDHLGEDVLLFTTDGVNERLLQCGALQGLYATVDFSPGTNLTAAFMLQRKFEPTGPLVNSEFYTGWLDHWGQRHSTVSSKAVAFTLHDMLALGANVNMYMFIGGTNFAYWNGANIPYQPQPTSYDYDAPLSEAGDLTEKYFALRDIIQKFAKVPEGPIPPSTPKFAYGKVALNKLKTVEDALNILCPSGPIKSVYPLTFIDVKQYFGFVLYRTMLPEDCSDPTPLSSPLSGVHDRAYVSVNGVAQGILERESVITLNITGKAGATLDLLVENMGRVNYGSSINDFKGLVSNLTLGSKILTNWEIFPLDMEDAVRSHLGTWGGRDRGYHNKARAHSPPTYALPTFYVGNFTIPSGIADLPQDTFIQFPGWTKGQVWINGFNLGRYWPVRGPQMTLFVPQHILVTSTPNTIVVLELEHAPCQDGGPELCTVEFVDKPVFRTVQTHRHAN

[4] = molecular target: T3, Alpha-glucosidase-like (Oryza sativa Japonica Group) (UniProt A0A5S6RD55); experiment: Inhibition of rice alpha glucosidase at 1 mM
T3 sequence (whole entry): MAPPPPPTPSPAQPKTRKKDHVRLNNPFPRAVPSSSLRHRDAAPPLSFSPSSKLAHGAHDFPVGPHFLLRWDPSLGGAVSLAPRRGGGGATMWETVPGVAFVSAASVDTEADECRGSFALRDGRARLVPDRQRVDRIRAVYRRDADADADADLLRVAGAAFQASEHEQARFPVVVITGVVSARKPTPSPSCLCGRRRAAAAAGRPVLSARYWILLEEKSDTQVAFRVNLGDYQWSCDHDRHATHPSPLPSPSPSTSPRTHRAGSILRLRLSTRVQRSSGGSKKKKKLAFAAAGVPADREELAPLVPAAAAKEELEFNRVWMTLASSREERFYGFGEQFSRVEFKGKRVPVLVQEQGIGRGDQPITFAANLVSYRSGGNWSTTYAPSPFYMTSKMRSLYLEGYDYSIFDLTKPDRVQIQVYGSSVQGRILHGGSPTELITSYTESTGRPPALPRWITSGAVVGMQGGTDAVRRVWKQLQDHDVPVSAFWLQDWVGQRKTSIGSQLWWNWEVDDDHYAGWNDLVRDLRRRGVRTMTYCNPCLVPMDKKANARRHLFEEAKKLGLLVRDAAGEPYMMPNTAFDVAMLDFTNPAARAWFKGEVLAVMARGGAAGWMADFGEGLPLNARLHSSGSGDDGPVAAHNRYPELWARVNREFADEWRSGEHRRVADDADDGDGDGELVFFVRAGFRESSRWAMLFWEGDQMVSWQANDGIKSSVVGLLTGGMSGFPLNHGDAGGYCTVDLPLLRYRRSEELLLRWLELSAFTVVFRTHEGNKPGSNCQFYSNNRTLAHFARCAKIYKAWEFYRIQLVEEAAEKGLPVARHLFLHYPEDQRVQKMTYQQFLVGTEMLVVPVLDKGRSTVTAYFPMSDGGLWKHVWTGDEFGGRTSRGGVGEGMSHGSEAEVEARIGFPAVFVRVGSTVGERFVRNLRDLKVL

Chain of Alpha-galactosidase (Coffea arabica) (Q5DUH8 as listed by the source): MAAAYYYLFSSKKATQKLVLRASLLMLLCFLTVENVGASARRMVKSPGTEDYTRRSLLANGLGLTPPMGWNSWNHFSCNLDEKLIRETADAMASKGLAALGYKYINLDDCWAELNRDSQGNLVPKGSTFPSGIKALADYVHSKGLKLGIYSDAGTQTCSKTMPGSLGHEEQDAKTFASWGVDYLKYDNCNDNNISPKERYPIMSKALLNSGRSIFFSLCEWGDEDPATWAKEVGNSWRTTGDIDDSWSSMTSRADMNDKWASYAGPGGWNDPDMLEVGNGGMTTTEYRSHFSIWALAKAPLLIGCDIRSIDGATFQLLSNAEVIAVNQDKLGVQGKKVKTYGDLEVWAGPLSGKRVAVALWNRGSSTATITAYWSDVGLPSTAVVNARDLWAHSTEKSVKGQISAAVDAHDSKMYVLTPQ
Chain of Alpha-galactosidase (Q5DUH8 whole entry): as the sequence (Q5DUH8 as listed by the source) above

Compound | Ki (Alpha-galactosidase) | Ki [1] | inhibition [2] | inhibition (Saccharomyces cerevisiae) | inhibition [3] | IC50 (Alpha-galactosidase) | IC50 (Beta-galactosidase) | inhibition [4]
CCCCCCC[C@@H]1C[C@@H](O)[C@@H](O)[C@@H](CO)N1 | 141 µM | 154 µM | < 40% | – | – | – | – | –
CCCCCCCCCCC[C@@H]1C[C@H](O)[C@@H](O)[C@@H](CO)N1 | – | 196 µM | < 40% | – | < 40% | – | – | –
CCCCCCC[C@@H]1C[C@H](O)[C@@H](O)[C@@H](CO)N1 | – | – | < 40% | < 40% | < 40% | – | – | –

Second part, the molecule after the results:

Ki (Alpha-galactosidase) | Ki [1] | inhibition [2] | inhibition (Saccharomyces cerevisiae) | inhibition [3] | IC50 (Alpha-galactosidase) | IC50 (Beta-galactosidase) | inhibition [4] | Compound
– | – | < 40% | < 40% | < 40% | – | – | – | CCCC[C@@H]1C[C@H](O)[C@@H](O)[C@@H](CO)N1
721 µM | 123 µM | < 40% | – | – | – | – | – | CC[C@@H]1C[C@@H](O)[C@@H](O)[C@@H](CO)N1
– | – | – | – | – | 6.4 µM | 34 µM | < 40% | CC[C@@H]1C[C@H](O)[C@@H](O)[C@@H](CO)N1
– | – | < 40% | < 40% | < 40% | – | – | – | CCC[C@@H]1C[C@H](O)[C@@H](O)[C@@H](CO)N1

From ChEMBL document CHEMBL1147832, “Flexible synthesis and biological evaluation of novel 5-deoxyadenophorine analogues” (Bioorg Med Chem Lett, 2006)
